Assay results from ChEMBL document CHEMBL1126319, “Synthesis, antiproliferative, and antiviral activity of certain 4-aminopyrrolo[2,3-d]pyridazine nucleosides: an entry into a novel series of adenosine analogues” (J Med Chem, 1992).

What was measured:
[1] = tested on: Human betaherpesvirus 5; assay: Concentration required to decrease the growth rate to 50% of control was evaluated against HCMV by using plaque reduction assay.; format: functional, organism-based
In short: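 HFF monolayers infected with about 50 PFU of HCMV Towne strain (plaque-purified P0 isolate) in a 0.2 mL inoculum. Compounds are dissolved in the overlay medium and plaques are counted. Percent inhibition is regressed linearly against log concentration to give the IC50. Acyclovir or ganciclovir serves as positive control. Values are averages of two to seven experiments.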

[2] = species on record: Homo sapiens; assay: In vitro antiproliferative effect against growth rate of H. Ep.2 cells at 100 uM concentration; format: functional
In short: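 H.Ep.2 cells receive compound at 100 μM. Growth is read by crystal violet A560-570 at days 0, 2 and 5 and expressed as growth rate, the slope of semilog cell number versus time as a percent of control.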

[3] = tested on: Human alphaherpesvirus 1; assay: Concentration required to decrease the growth rate to 50% of control was evaluated against HSV-1 by using enzyme immunoassay.
[4] = tested on: L1210; assay: In vitro antiproliferative effect against growth rate of L1210 cells at 100 uM concentration; format: functional, Mus musculus
In short: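 L1210 cells are held in static suspension in Fischer's medium with compound at 100 μM. Cell counts are taken at 0, 48 and 96 h. Growth rate is the semilog slope versus time as a percent of control.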

[5] = Cytotoxicity of compound was determined visually in human diploid fibroblasts (HFF).
In short: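 HFF cells are grown in MEM(E) with 10% FBS. Drug-induced cytopathology in uninfected cells of the HCMV plaque assay is scored 0 to 4+ at 35- and 60-fold magnification on the day of plaque staining. IC50 comes from regression against log concentration.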

[6] = tested on: L1210; assay: Concentration required to decrease the growth rate to 50% of control was evaluated by determining their ability to inhibit growth of L1210 cells in vitro.; format: functional, cell-based; settings: Mus musculus
In short: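 L1210 cells are grown in static suspension in Fischer's medium. Cell number is counted at 0, 48 and 96 h across a range of compound concentrations. Growth rate is the semilog slope as a percent of control; the 48–96 h rate is used if growth slowed. IC50 is the concentration giving 50% of control growth rate.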

[7] = species on record: Homo sapiens; assay: Concentration required to decrease the growth rate to 50% of control was evaluated by determining their ability to inhibit growth of H.Ep.2 cells in vitro.; format: functional, cell-based; settings: HEp-2
In short: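 H.Ep.2 cells are grown in MEM (Earle's salts) with 15% bovine calf serum under 5% CO2, and 2000 cells/well are plated in MEM with 5% serum. Compounds are added 1 day later. Growth is read by crystal violet staining (A560-570) at days 0, 2 and 5 after addition. Growth rate is Td(control)/Td(treated), and IC50 is the concentration halving growth rate.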

[8] = tested on: Human betaherpesvirus 5; assay: Concentration required to decrease the growth rate to 50% of control was evaluated against HCMV by using yield reduction assay.; format: functional
[9] = tested on: KB; assay: Cytotoxicity of compound was determined by assaying cell growth in human neoplastic cell line(KB).; format: functional, cell-based
In short: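 KB cells (human epidermoid oral carcinoma) are grown in MEM(H) with 5% FBS. Growth is measured spectrophotometrically by crystal violet staining two days after drug treatment. IC50 comes from linear regression of percent inhibition against log concentration.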

Compound | IC50 [1] [µM] | Control [2] [%] | IC50 [3] [µM] | Control [4] [%] | IC50 [5] [µM] | IC50 [6] [µM] | IC50 [7] [µM] | IC90 [8] [µM] | IC50 [9] [µM] | Of control [2] [%]
Nc1nncc2c1ccn2C1O[C@H](CO)[C@@H](O)[C@H]1O (stereo partly drawn) | > 100 | 93 | > 100 | 100 | > 100 | – | – | – | – | –
Nc1nncc2c1ccn2C1O[C@H](CO)[C@@H](O)[C@@H]1O (stereo partly drawn) | > 100 | – | > 100 | 88 | > 100 | > 100 | – | – | – | –
Nc1nncc2c1c(Br)cn2C1O[C@H](CO)[C@@H](O)[C@H]1O (stereo partly drawn) | 90 | – | 30 | 9 | 100 | 24 | 5.2 | 2.2 | 12 | 6
Nc1ncnc2c1c(Br)cn2[C@@H]1O[C@H](CO)[C@@H](O)[C@H]1O | 0.6 | – | 4 | 9 | 1.2 | – | – | 3.5 | 3 | –
Nc1nc2c(ncn2COCCO)c(=O)[nH]1 [ACYCLOVIR] | – | – | 3.4 | – | > 100 | – | – | 90 | > 100 | –
Nc1nc2c(ncn2COC(CO)CO)c(=O)[nH]1 [GANCICLOVIR] | 8.4 | – | – | – | > 100 | – | – | 1.8 | > 100 | –
Nc1ncnc2c1ccn2[C@@H]1O[C@H](CO)[C@@H](O)[C@H]1O [TUBERCIDIN] | – | – | – | 0 | 0.4 | – | 0.06 | – | 1 | 0
